Test [1] concerns T98G. Description: Growth inhibition of human T98G cells after 72 hrs by MTT assay. Format: functional, cell-based. The gist of the method: (§1)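 Glioma lines were grown in RPMI with 10% heat-inactivated FCS, 4 mM glutamine, gentamicin and penicillin-streptomycin. Cells were plated for 24 h at 10,000–40,000 cells/mL, then exposed to compound for 72 h. MTT reduction to formazan was read at 570 nm (reference 630 nm). Six replicates were run.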

Test [2] has as its system T98G. Description: Selectivity index, ratio of IC50 for mouse astrocytes to IC50 for human T98G cells.
Test [3] can be described thus: Selectivity index, ratio of IC50 for mouse astrocytes to IC50 for human U373 cells. Set-up: species or system U-373MG ATCC.
The next test deals with B16-F10. Description: Growth inhibition of mouse B16F10 cells after 72 hrs by MTT assay. Conditions: B16-F10, 72 h. Format: functional, cell-based.
A short description of test [4]: Growth inhibition of human U373 cells after 72 hrs by MTT assay. Conditions: U373 MG. Format: functional, cell-based, U-373MG ATCC. The gist of the method:
as §1

The subject of a further test is Hs 683. Description: Selectivity index, ratio of IC50 for mouse astrocytes to IC50 for human Hs683 cells.
A short description of test [5]: Growth inhibition of human Hs683 cells after 72 hrs by MTT assay. Format: functional, cell-based. Conditions: Hs 683, 72 h. A digest of the protocol: as §1
In general terms: Formazan colour is commonly taken as a measure of viable cells.

In test [6] the test system is U-373MG ATCC. The test is described as follows: Induction of apoptosis in human U373 cells assessed as increase in subG1 cell population at 3 to 10 uM after 24 hrs by flow cytometric analysis. Format: functional, cell-based. For orientation: Flow cytometry measures light scatter and fluorescence of single cells or particles in a stream.
A short description of test [7]: Cell cycle arrest in human U373 cells assessed as accumulation at G0/G1 phase at 3 to 10 uM after 24 hrs by propidium iodide staining-based flow cytometric analysis. The conditions noted are these: U-373MG ATCC. Format: functional.
Test [8] can be described thus: Cell cycle arrest in human U373 cells assessed as accumulation at G0/G1 phase at 30 to 100 uM after 24 hrs by propidium iodide staining-based flow cytometric analysis. Format: functional. Conditions: U-373MG ATCC.
Test [9] in a line: Cytostatic activity against human U373 cells assessed as global growth ratio by measuring number of cells counted in the last and the first frame of study at 20 uM by quantitative videomicroscopic analysis. Format: functional, U-373MG ATCC. A digest of the protocol:
(§2)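 U373 cells were cultured in 25 cm² flasks and filmed by computer-assisted phase-contrast time-lapse for 72 h, one image every 4 min. Growth level was the cell count in the last frame divided by the first. Global growth ratio was treated growth level over control growth level. Compounds were tested at 20 µM.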

The subject of test [10] is U-373MG ATCC. Description: Induction of apoptosis in human U373 cells assessed as increase in subG1 cell population at 10 to 30 uM after 24 hrs by flow cytometric analysis. Format: functional, cell-based.
The nature of test [11]: Growth inhibition of human U373 cells assessed as global growth ratio after 72 hrs by quantitative videomicroscopic analysis relative to untreated control. The conditions noted are these: U373 MG. Format: functional, U-373MG ATCC. A digest of the protocol: as §2
Test [12] in a line: Cell cycle arrest in human U373 cells assessed as accumulation at G0/G1 phase at 10 to 30 uM after 24 hrs by propidium iodide staining-based flow cytometric analysis. Format: functional. The conditions noted are these: U-373MG ATCC.

As usually defined, the IC50 is the concentration needed to halve the response being measured. The low end stands for greater potency in that assay, the high end for weaker potency in that assay. Broadly, the IC80 is the point of the concentration-response curve where the effect stands at 80%.

Active and inactive are the calls of the source. The rule behind the calls is not given here.

Consider `CC1(C)CC(NC(=S)Nc2ccc([N+](=O)[O-])cc2)c2cc(F)ccc2O1` (stereo not drawn), for which the half-inhibitory concentration (IC50) in the test with T98G [1] amounted to 5 µM; with B16-F10, 4 µM; in [4] it was 3 µM; in [5], 3 µM. The “Ratio IC50” value (in the test with T98G [2]; in test [3]; in the test with Hs 683) was 5 in each case. The result in the test on U-373MG ATCC [6] was inactive. Further, the result in test [7] was Active.
In the case of `CC(N/C(=N\C#N)Nc1ccncc1)C(C)(C)C` (stereo not drawn) [PINACIDIL ANHYDROUS], the outcome in test [8] was inactive. In [4], this compound yielded an IC50 greater than 100 µM.
As for `CC1(C)CC(NC(=S)Nc2ccc([N+](=O)[O-])cc2)c2cc(Cl)ccc2O1` (stereo not drawn), the IC50 with T98G [1] came out at 4 µM; in the test on B16-F10 it was 3 µM; in test [4] it was 3 µM; in [5] it was 2 µM. The “Ratio IC50” value (in the test on T98G [2]; in [3]; in the test on Hs 683) was 2 each time. The result in the test on U-373MG ATCC [6] was inactive. Moreover, in [7], the outcome was Active.
Turning to `CC1(C)CC(NC(=S)Nc2cccc([N+](=O)[O-])c2)c2cc(Cl)ccc2O1` (stereo not drawn), the half-inhibitory concentration (IC50) worked out at 4 µM in the test on T98G [1], 6 µM in the test with B16-F10, 3 µM in test [4] and 3 µM in [5]. Besides, the “Ratio IC50” value (in the test on T98G [2]; in test [3]; in the test on Hs 683) was 3 in each case. Further, in the test with U-373MG ATCC [6], the result was inactive. Besides, the outcome in [7] was Active.
Turning to `CC1(C)CC(NC(=O)Nc2ccccc2Cl)c2cc(Cl)ccc2O1` (stereo not drawn), the IC50 in the test with T98G [1] stood at 20 µM; in the test with B16-F10 it was 20 µM; in test [4], 17 µM; in test [5], 25 µM. The “Ratio IC50” value (with T98G [2]; in test [3]; in the test with Hs 683) was greater than 10 throughout. In addition, in test [9], the Ratio was 0.2. In addition, in the test with U-373MG ATCC [10], the outcome was inactive. Also, the IC80 in test [11] is 20 µM. Further, the outcome in [12] was Active.
As for `CC1(C)CC(NC(=O)Nc2ccccc2Cl)c2cc(Br)ccc2O1` (stereo not drawn), the IC50 worked out at 11 µM with T98G [1], 22 µM with B16-F10, 19 µM in test [4] and 22 µM in test [5]. The “Ratio IC50” value (in the test on T98G [2]; in test [3]; in the test with Hs 683) was greater than 10 each time. For the same compound, in [9], the Ratio is 0.2. The result with U-373MG ATCC [10] was inactive. Moreover, the IC80 in [11] was 20 µM. Moreover, in test [12], the result was Active.
Turning to `COc1ccc(Cl)cc1C(=O)NCCc1ccc(S(=O)(=O)NC(=O)NC2CCCCC2)cc1` [GLYBURIDE], the half-maximal inhibitory concentration (IC50) in [4] is greater than 100 µM. Besides, the outcome in test [12] was inactive.

(Values after ChEMBL document CHEMBL2040777, “N-Aryl-N'-(chroman-4-yl)ureas and thioureas display in vitro anticancer activity and selectivity on apoptosis-resistant glioblastoma cells: screening, synthesis of simplified derivatives, and structure-activity relationship analysis” (Eur J Med Chem, 2012).)
